Laboratory results taken from paper PMC4229952 (Molecular cancer therapeutics, 2014).
Ends that are not written are not given here. Peptide text beside a SMILES is read from it. * marks the point of attachment. Palmitoyl = CCCCCCCCCCCCCCCC(=O)*; Myristoyl = CCCCCCCCCCCCCC(=O)*

Columns and labels:
[1] = tested on: Endoglin-GIPC interaction; test: Immunoprecipitation of endoglin-GIPC interaction; type: cell-based, human; conditions: ASPC-1 and MiaPaca-2 cell lines, Figure 3B
[2] = tested on: ASPC-1 cells; test: Thymidine incorporation; type: cell-based, human; conditions: for anti-proliferative activity, screening of lipidated peptides: ASPC-1 cells, [3H] thymidine incorporation, Figure 3A
Outline: (§1)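 About 2×10⁴ cells per well in 24-well plates were cultured with peptides, including a palmitoylated scrambled-sequence control, for the indicated time. Media were RPMI-1640 with 10% FBS for ASPC-1 and DMEM with 10% FBS for MiaPaca-2. [³H]thymidine was then added for 4 h. Cells were washed in ice-cold PBS, fixed in chilled methanol and lysed in 0.1 N NaOH, and TCA-precipitable radioactivity was counted. Error bars are SD; t-test.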

[3] = tested on: Id-1, E-cadherin expression; test: Western blot of differentiation markers; type: cell-based, human; conditions: Figure 6B
Outline: (§2)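 Whole-cell lysates were made in NP-40 buffer with protease and phosphatase inhibitors and cleared at 12,000 rpm for 10 min at 4 °C. Proteins were separated by SDS-PAGE, transferred to PVDF, immunoblotted and detected by chemiluminescence. Cells were harvested at 70–80% confluence.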

[4] = tested on: subcutaneous ASPC-1 tumor; test: Subcutaneous ASPC-1 tumor model, intratumoral peptide injection; type: in vivo, SCID mice; conditions: subcutaneous ASPC-1 model, compared to AP1063, Supplementary Figure S2
Outline: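 Male SCID mice aged 6–8 weeks received 5×10⁶ ASPC-1 cells in 100 μl PBS subcutaneously in the right flank. After 9 days they were randomized (n=7 per group) to daily intratumoral peptide at 500 μg/mouse/day in PBS containing 80% DMSO for 3 weeks; comparator was a scrambled palmitoylated peptide. Tumors were fixed in 10% neutral buffered formalin for 24 h, paraffin-embedded and immunostained (DAB, hematoxylin counterstain). t-test.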

[5] = tested on: Smad-1/5 phosphorylation; test: Western blot of Smad phosphorylation and expression; type: cell-based, human; conditions: Figure 5B
Outline: as §2

[6] = tested on: MiaPaca-2 cells; test: Thymidine incorporation; type: cell-based, human; conditions: MiaPaca-2, AP1063 as control, Figure 3D
Outline: as §1

[7] = target: T1, recombinant GIPC PDZ (Homo sapiens, UniProt O14908); test: Surface plasmon resonance binding to recombinant GIPC PDZ
T1 sequence (O14908 133-213 limits assumed): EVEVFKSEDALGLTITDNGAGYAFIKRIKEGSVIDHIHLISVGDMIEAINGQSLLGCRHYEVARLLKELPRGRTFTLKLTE
Outline: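 Recombinant GIPC PDZ was amine-coupled to a CM5 chip with NHS/EDC at pH 5.5, the optimum found by pH scouting. Lipidated peptide analyte was diluted in HBS-EP from 10×Kd to 0.1×Kd. Runs used the instrument's kinetic/affinity workflow, and Kd was derived from sensorgram analysis.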

[8] = target: T2, Endoglin C-terminal peptide AP1013 (N-myristoyl-PCSTSSMA) (Homo sapiens); test: SPR
T2 chain: Myristoyl-PCSTSSMA

In the case of Palmitoyl-SMTSCAPS [AP1063], the “inhibition of endoglin-GIPC interaction” value [1] is reported as “could not”.

“myristoyl-PCSTSS[K(εN-benzoyl)]A [AP1035]” was tested, and the “anti-proliferative activity, screening of lipidated peptides” value (“anti-proliferative activity, screening” below) [2] was “not superior to the corresponding non-modified AP1013”.

In the case of Ac-PCSTSSMA [AP1030], the “anti-proliferative activity, screening” value [2] is reported as “ineffective”.

Palmitoyl-PCSTSSMA [AP1032] was tested, and the Id-1 expression ([3]; ASPC-1 and MiaPaca-2, 100 μmol/L peptide) was “inhibited Id-1 expression”, the E-cadherin expression ([3]; Western blot, 100 μmol/L peptide) was “did not significantly increase” and the inhibition of proliferation ([2]; ASPC-1, AP1063 as control, Figure 3C) was “inhibited proliferation”. For the same molecule, the “anti-proliferative activity, screening” value [2] was “highest anti-proliferative activity”, the “microvessel density (MVD)” value [4] was “significant decrease in MVD” and the necrotic area [4] was “increased necrotic area”. For the same molecule, the Smad-1/5 phosphorylation [5] was “clearly inhibits”, the “expressions of Smad1 and Smad 2” value [5] was “also inhibited” and the inhibition of proliferation [6] was “inhibited proliferation”. The “inhibition of endoglin-GIPC interaction” value [1] was “effectively inhibited endoglin-GIPC interaction”.

`CCCCCCCCCCCCCC(=O)N1CCC[C@H]1C(=O)N[C@@H](CS)C(=O)N[C@@H](CO)C(=O)N[C@H](C(=O)N[C@@H](CO)C(=O)N[C@@H](CO)C(=O)N[C@@H](CCSC)C(=O)N[C@@H](C)C(=O)O)[C@@H](C)O` [AP1013, Myristoyl-PCSTSSMA] (Myristoyl-PCSTSSMA-OH) was tested, and the Kd [7] was 7.1 ± 2.8 µM.

For “myristoyl-PCST[K(εN-benzoyl)]SMA [AP1036]”, the “anti-proliferative activity, screening” value [2] was “not superior to the corresponding non-modified AP1013”.

B1: GIPC PDZ domain PDZ (protein)
chain: EVEVFKSEDALGLTITDNGAGYAFIKRIKEGSVIDHIHLISVGDMIEAINGQSLLGCRHYEVARLLKELPRGRTFTLKLTE
Work on B1 yielded a Kd [8] of 7.1 µM.
